Target: T1, Tyrosinase (Agaricus bisporus, UniProt O42713)
T1 sequence (O42713 whole entry): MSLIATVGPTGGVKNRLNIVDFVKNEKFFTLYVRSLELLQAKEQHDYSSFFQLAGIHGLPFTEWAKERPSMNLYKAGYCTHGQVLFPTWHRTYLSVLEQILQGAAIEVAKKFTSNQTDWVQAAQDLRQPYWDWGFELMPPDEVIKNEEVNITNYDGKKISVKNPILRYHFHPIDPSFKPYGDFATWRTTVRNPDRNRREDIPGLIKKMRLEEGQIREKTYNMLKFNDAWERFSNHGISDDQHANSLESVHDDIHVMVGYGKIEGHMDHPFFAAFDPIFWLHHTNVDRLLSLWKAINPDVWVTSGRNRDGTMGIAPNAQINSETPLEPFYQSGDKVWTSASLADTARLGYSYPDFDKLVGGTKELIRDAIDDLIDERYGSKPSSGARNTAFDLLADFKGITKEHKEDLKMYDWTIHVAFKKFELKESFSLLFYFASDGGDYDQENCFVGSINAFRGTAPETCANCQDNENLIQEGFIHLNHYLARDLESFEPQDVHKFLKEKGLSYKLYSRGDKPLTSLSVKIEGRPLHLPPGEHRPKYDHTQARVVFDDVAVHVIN
Test: Inhibition of mushroom tyrosinase
In short: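 Mushroom tyrosinase diphenolase activity, 30 units (0.2 mg/mL), preincubated 10 min at 25 °C with compound in 50 mM phosphate buffer pH 6.8; compound diluted from DMSO stock. At least eight inhibitor concentrations; IC50 interpolated from dose-response curves.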

| Structure (SMILES) | IC50 |
| --- | --- |
| NC(=S)N/N=C\C=C\c1ccccc1 | 2.7 µM |
| CC(C)=C/C(C)=N\NC(N)=S | 11.5 µM |
| C/C=N\NC(N)=S | 0.23 µM |
| NC(=S)N/N=C1\CCCC(=O)C1 | 15.1 µM |
| CC/C=N\NC(N)=S | 0.2 µM |
| CC/C(C)=N\NC(N)=S | 0.28 µM |
| Cc1ccc(C)n1NC(N)=S | 0.85 µM |
| CC(C)/C=N\NC(N)=S | 0.62 µM |
| NC(=S)NN=C1CCCC1 | 0.17 µM |
| CC(C)=NNC(N)=S | 0.086 µM |
| C/C=C/C=N\NC(N)=S | 1 µM |
| NC(=S)NN=C1CCCCC1 | 0.95 µM |

Reference: ChEMBL document CHEMBL1137680, “A class of potent tyrosinase inhibitors: alkylidenethiosemicarbazide compounds” (Eur J Med Chem, 2009)
